# In ChEMBL document CHEMBL4823313 (Bioorg Med Chem, 2021):
# What was measured:
# SARS-CoV-2 [1] = assay: (§1) Antiviral activity against SARS-CoV-2 nCoV-2019BetaCoV/Wuhan/WIV04/ infected in African green monkey Vero E6 cells assessed as inhibition of viral replication at 5 uM when host cells were pretreated for 1 hr followed by viral infection then followed by removal of infected supernatant and subsequent culture addition with fresh compounds and measured after 24 hrs by qRT-PCR method relative to control; assay type: functional; conditions: Severe acute respiratory syndrome coronavirus 2, nCoV-2019BetaCoV/Wuhan/WIV04/, Vero C1008, time 25 hrs
# SARS-CoV-2 [2] = assay: as §1, with “replication” for “replication at 5 uM”, “method” for “method relative to control”; assay type: functional, organism-based; conditions: Severe acute respiratory syndrome coronavirus 2, nCoV-2019BetaCoV/Wuhan/WIV04/, Vero C1008
# Vero C1008 = assay: Cytotoxicity against African green monkey Vero E6 cells by CCK8 assay; assay type: cell-based; conditions: chlorocebus sabaeus
# Procedure, shortened: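 Vero E6 cell viability was read by CCK-8 colorimetric assay.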
# SARS-CoV-2 [3] = assay: as §1, with “10” for “5”; assay type: functional; conditions: Severe acute respiratory syndrome coronavirus 2, nCoV-2019BetaCoV/Wuhan/WIV04/, Vero C1008, time 25 hrs
# [4] = Stability of compound in stimulated gastric fluid incubated for 24 hrs by HPLC analysis; assay type: ADME; conditions: simulated gi fluid
# Procedure, shortened: (§2)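 Compound solution was diluted into artificial gastric or intestinal juice and incubated at 37 °C. Samples were taken at 0, 1, 2, 3, 4, 6 and 24 h and quenched with ice-cold acetonitrile. After centrifugation, supernatants were analysed by HPLC.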
# [5] = Stability of compound in stimulated intestinal fluid assessed as parent compound remaining measured after 4 hrs by HPLC analysis; assay type: ADME; conditions: simulated intestinal fluid, read-out: Stabilty; procedure, shortened: as §2
# [6] = Half life in CD-1 mouse at 25 mg/kg, iv by LC-MS/MS analysis; assay type: ADME, organism-based; conditions: in vivo; for half-life: CD-1, mouse
# Procedure, shortened: (§3)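 Mice were fasted 12 h. Dosing was 50 mg/Kg orally or 25 mg/Kg intravenously, in DMSO-ethanol-PEG300-saline (5/5/40/50, v/v/v/v). Blood was drawn from the femoral vein into heparinized tubes at several post-dose times, and analytes were measured by LC-MS/MS.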
# [7] = AUClast in CD-1 mouse at 50 mg/kg, po by LC-MS/MS analysis; assay type: ADME, organism-based; parameters: route oral, time 0 - last, dose 50 mg/kg; conditions: in vivo; procedure, shortened: as §3
# [8] = AUClast in CD-1 mouse at 25 mg/kg, iv by LC-MS/MS analysis; assay type: ADME, organism-based; parameters: route intravenous, time 0 - last, dose 25 mg/kg; conditions: in vivo; procedure, shortened: as §3
# [9] = Half life in CD-1 mouse at 50 mg/kg, po by LC-MS/MS analysis; assay type: ADME, organism-based; conditions: in vivo; procedure, shortened: as §3
# [10] = Tmax in CD-1 mouse at 50 mg/kg, po by LC-MS/MS analysis; assay type: ADME, organism-based; conditions: in vivo; procedure, shortened: as §3
# [11] = Observed MRT infinity in CD-1 mouse at 50 mg/kg, po by LC-MS/MS analysis; assay type: ADME, organism-based; conditions: in vivo; procedure, shortened: as §3
# [12] = Observed volume of distribution at steady state in CD-1 mouse at 25 mg/kg, iv by LC-MS/MS analysis; assay type: ADME, organism-based; conditions: in vivo; for Vd: CD-1, mouse, read-out: Vdss; procedure, shortened: as §3
# [13] = Observed MRT infinity in CD-1 mouse at 25 mg/kg, iv by LC-MS/MS analysis; assay type: ADME, organism-based; conditions: in vivo; for MRT inf: CD-1, mouse; procedure, shortened: as §3
# [14] = Oral bioavailability in CD-1 mouse at 50 mg/kg by LC-MS/MS analysis; assay type: ADME, organism-based; conditions: in vivo; procedure, shortened: as §3
# [15] = Cmax in CD-1 mouse at 50 mg/kg, po by LC-MS/MS analysis; assay type: ADME, organism-based; parameters: route oral, dose 50 mg/kg; conditions: in vivo; procedure, shortened: as §3
# [16] = Acute toxicity in ICR mouse assessed as effect on body weight at 100 to 1000 mg/kg, po via gavage and measured after 7 days; assay type: organism-based; conditions: in vivo, 168 h, dose 100-1000 mg/kg, time 7 day
# Procedure, shortened: (§4)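 Male ICR mice (28–36 g), 3 per group, were fasted 16 h. Each got one oral gavage dose of 50, 100, 200, 500 or 1000 mg/kg in 5% DMSO, 5% Solution Hs15 and 90% saline. Clinical signs, body weight and food consumption were followed for 7 days, and animals were sacrificed on day 8.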
# [17] = Acute toxicity in ICR mouse assessed as effect on organ weight at 100 to 1000 mg/kg, po via gavage and measured after 7 days; assay type: organism-based; conditions: in vivo, 168 h, dose 100-1000 mg/kg, time 7 day
# [18] = Acute toxicity in po dosed ICR mouse assessed as maximum tolerated dose measured after 7 days; assay type: organism-based; conditions: in vivo, time 7 day; procedure, shortened: as §4
smiles,measurement,setting,value
Nc1ncnn2c([C@@H]3O[C@H](CO)[C@@H](O)[C@H]3F)ccc12,inhibition at 5 µM,SARS-CoV-2 [1],< 10%
CCC(CC)COC(=O)[C@H](C)N[P@](=O)(OC[C@H]1O[C@@](C#N)(c2ccc3c(N)ncnn23)[C@H](O)[C@@H]1O)Oc1ccccc1,EC50,SARS-CoV-2 [2],2 µM
same,inhibition at 5 µM,SARS-CoV-2 [1],65%
Nc1ncnn2c([C@@H]3O[C@H](CO)[C@@H](O)[C@H]3O)ccc12,Activity,Vero C1008,Toxic
N#C[C@@]1(c2cc(F)c3c(N)ncnn23)O[C@H](CO)[C@@H](O)[C@H]1O,inhibition at 10 µM,SARS-CoV-2 [3],97%
same,EC50,SARS-CoV-2 [2],3.3 µM
same,inhibition at 5 µM,SARS-CoV-2 [1],80%
CC(=O)[C@@]1(c2ccc3c(N)ncnn23)O[C@H](CO)[C@@H](O)[C@H]1O,inhibition at 5 µM,SARS-CoV-2 [1],< 10%
CCCCCOC(=O)Nc1ncnn2c([C@]3(C#N)O[C@H](CO)[C@@H](O)[C@H]3O)ccc12,inhibition at 10 µM,SARS-CoV-2 [3],65%
CC(C)C(=O)O[C@H]1[C@@H](OC(=O)C(C)C)[C@](C#N)(c2ccc3c(N)ncnn23)O[C@@H]1CO,inhibition at 5 µM,SARS-CoV-2 [1],99%
Nc1ncnn2c([C@]3(CO)O[C@H](CO)[C@@H](O)[C@H]3O)ccc12,inhibition at 5 µM,SARS-CoV-2 [1],< 10%
N#C[C@@]1(c2cc(I)c3c(N)ncnn23)O[C@H](CO)[C@@H](O)[C@H]1O,inhibition at 5 µM,SARS-CoV-2 [1],< 10%
CC(C)[C@H](N)C(=O)OC[C@H]1O[C@@](C#N)(c2ccc3c(N)ncnn23)[C@H](O)[C@@H]1O,Stabilty,[4],Stable
same,remaining at 4 h,[5],9%
OC[C@H]1O[C@@H](c2ccc3c(NO)ncnn23)[C@H](O)[C@@H]1O,inhibition at 5 µM,SARS-CoV-2 [1],< 10%
CC(C)C(=O)OC[C@H]1O[C@@](C#N)(c2ccc3c(N)ncnn23)[C@H](O)[C@@H]1OC(=O)C(C)C,inhibition at 5 µM,SARS-CoV-2 [1],99%
N#Cc1cc([C@]2(C#N)O[C@H](CO)[C@@H](O)[C@H]2O)n2ncnc(N)c12,inhibition at 5 µM,SARS-CoV-2 [1],< 10%
CO[C@@H]1[C@H](O)[C@@H](CO)O[C@@]1(C#N)c1ccc2c(N)ncnn12,inhibition at 5 µM,SARS-CoV-2 [1],< 10%
Br.CC(C)C(=O)OC[C@H]1O[C@@](C#N)(c2ccc3c(N)ncnn23)[C@H](OC(=O)C(C)C)[C@@H]1OC(=O)C(C)C,half-life,[6],2.48 h
same,AUC(0-t),[7],7.11 µg·h/mL
same,AUC(0-t),[8],3.6 µg·h/mL
same,half-life,[9],2.71 h
C=C(C)[C@@]1(c2ccc3c(N)ncnn23)O[C@H](CO)[C@@H](O)[C@H]1O,inhibition at 5 µM,SARS-CoV-2 [1],< 10%
NC(=O)[C@@]1(c2ccc3c(N)ncnn23)O[C@H](CO)[C@@H](O)[C@H]1O,inhibition at 5 µM,SARS-CoV-2 [1],< 10%
CC(C)[C@H](N)C(=O)O[C@H]1[C@@H](O)[C@](C#N)(c2ccc3c(N)ncnn23)O[C@@H]1CO.Cl.Cl,t1/2,"[6]; mouse, 25 mg/kg",0.61 h
same,AUC(0-t),[7],2.98 µg·h/mL
same,Tmax,[10],0.83 h
same,AUC(0-t),[8],5.42 µg·h/mL
same,Stabilty,[4],Stable
same,MRT inf,[11],2.76 h
same,remaining at 4 h,[5],34%
same,Vdss,"[12]; mouse, 25 mg/kg",3.86 L/kg
same,EC50,SARS-CoV-2 [2],0.11 µM
same,MRT,"[13]; mouse, 25 mg/kg",0.78 h
same,F,[14],27.5%
same,Cmax,[15],1.51 µg/mL
same,inhibition at 5 µM,SARS-CoV-2 [1],99%
same,half-life,[9],1.72 h
CC(C)C(=O)O[C@H]1[C@@H](O)[C@](C#N)(c2ccc3c(N)ncnn23)O[C@@H]1CO,half-life,[6],0.83 h
same,AUC(0-t),[7],14.6 µg·h/mL
same,Tmax,[10],0.33 h
same,AUC(0-t),[8],10.2 µg·h/mL
same,Stabilty,[4],Stable
same,MRT inf,[11],1.82 h
same,remaining at 4 h,[5],100%
same,Vd,[12],2.59 L/kg
same,EC50,SARS-CoV-2 [2],0.25 µM
same,MRT inf,[13],1.07 h
same,F,[14],71.6%
same,Cmax,[15],7.88 µg/mL
same,inhibition at 5 µM,SARS-CoV-2 [1],99%
same,half-life,[9],1.11 h
N#C[C@@]1(c2ccc3c(O)ncnn23)O[C@H](CO)[C@@H](O)[C@H]1O,inhibition at 5 µM,SARS-CoV-2 [1],< 10%
Nc1ncnn2c([C@@H]3O[C@H](CO)[C@@H](O)C3(F)F)ccc12,inhibition at 5 µM,SARS-CoV-2 [1],< 10%
CCC(CC)COC(=O)[C@H](C)N[P@](=O)(OC[C@H]1O[C@@](C#N)(c2cc(F)c3c(N)ncnn23)[C@H](O)[C@@H]1O)Oc1ccccc1,inhibition at 10 µM,SARS-CoV-2 [3],82%
N#C[C@@]1(c2cc(Cl)c3c(N)ncnn23)O[C@H](CO)[C@@H](O)[C@H]1O,inhibition at 5 µM,SARS-CoV-2 [1],< 10%
N#C/C=C/[C@@]1(c2ccc3c(N)ncnn23)O[C@H](CO)[C@@H](O)[C@H]1O,inhibition at 5 µM,SARS-CoV-2 [1],< 10%
N#C[C@@]1(c2ccc3c(N)ncnn23)O[C@H](CO)[C@@H](O)[C@H]1O [GS-441524],EC50,SARS-CoV-2 [2],0.48 µM
same,inhibition at 5 µM,SARS-CoV-2 [1],99%
CC(C)C(=O)OC[C@H]1O[C@@](C#N)(c2ccc3c(N)ncnn23)[C@H](O)[C@@H]1O [OBELDESIVIR],Activity,[16],Non-Toxic
same,half-life,[6],4.77 h
same,Activity,[17],Non-Toxic
same,AUC(0-t),[7],13.8 µg·h/mL
same,Tmax,[10],0.42 h
same,AUC(0-t),[8],7.98 µg·h/mL
same,Stabilty,[4],Stable
same,MRT inf,[11],2.16 h
same,remaining at 4 h,[5],2%
same,MTD at 168 h,[18],1000 mg/kg
same,Vd,[12],4.17 L/kg
same,EC50,SARS-CoV-2 [2],0.23 µM
same,MRT inf,[13],1.33 h
same,F,[14],86.6%
same,Cmax,[15],6.68 µg/mL
same,inhibition at 5 µM,SARS-CoV-2 [1],99%
same,half-life,[9],2.46 h
